Experimental data from different studies.
Protocols differ between the studies behind these lines.
Cell line: MDA-MB-231
Read-out: cell growth or viability

With Nc1cc(Br)c(Br)cc1N the IC50 was 60 µM (72 h).
The IC50 of CC1=CC(=O)c2c(O)cccc2C1=O is reported as 4.4 µM (MTT; 24 h).
For Nc1cc(Cl)c(Cl)cc1N, the IC50 was 150 µM (72 h).
With CO[C@]1([C@@H]2CSC(=O)N2Cc2ccccc2)C[C@H]2C[C@@H](CC[C@H](C)/C=C\C=C\CC/C(C)=C\C(=O)O2)O1 the IC50 was 6.82 µM (MTT; 72 h).
The IC50 of N.N.[Cl][Pt][Cl] is reported as 12.2 µM (SRB).
With CCC1(c2ccc(N)cc2)CCC(=O)NC1=O (stereo not drawn) the IC50 was > 50 µM (CCK-8; 48 h).
With C/C1=C/C(=O)O[C@@H]2C[C@@H](CC[C@H](C)/C=C\C=C\CC1)O[C@@](O)([C@@H]1CSC(=O)N1CO)C2 the IC50 was 2.99 µM (MTT; 72 h).
With CC(C)=CCc1c(O)cc2oc3cc(O)c(O)c(CC=C(C)C)c3c(=O)c2c1O the IC50 was 16.4 µM (48 h).
COC(C(=O)N1C(=O)SCC1C1(OC)CC2CC(CCC(C)C=CC=CCCC(C)=CC(=O)O2)O1)c1ccccc1 (stereo not drawn) has an IC50 of 26.2 µM (MTT; 72 h).
N.N.O=C([O-])C1(C(=O)[O-])CCC1.[Pt+2] has an IC50 of 33 µM (MTT; 96 h).
The IC50 of N.N.[Cl][Pt][Cl] is reported as 68.4 µM (24 h).
The IC50 of Cn1c(CCCC(=O)O)nc2cc(N(CCCl)CCCl)ccc21 is reported as 13.3 µM (MTT).
